ChEMBL document CHEMBL4808174, “Exploring Heteroaromatic Rings as a Replacement for the Labile Amide of Antiplasmodial Pantothenamides” (J Med Chem, 2021)
The source made the active and inactive calls. The rule behind the calls is not given here.

Tests used:
[1] = Antiproliferative activity against human HFF cells assessed as cell proliferation at 200 uM incubated for 3 to 4 days in presence of 1 uM pantothenate by SYBR assay
Plasmodium falciparum [2] = assay: Antiplasmodial activity against ring stage Plasmodium falciparum 3D7 infected in human erythrocytes assessed as inhibition of parasite growth incubated for 96 hrs in presence of 1 uM pantothenate by SYBR Green I dye based fluorescence assay; format: functional, organism-based; conditions: 3D7, Erythrocyte
Outline: (§1)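 P. falciparum 3D7 ring stages at 0.5% parasitemia and 1% hematocrit in Albumax II medium. Where specified, 100 μM sodium pantothenate was added. Incubation 96 h, then freeze-thaw and SYBR Safe lysis-buffer fluorescence. Chloroquine 0.25-25 μM served as zero-proliferation control. Experiments in triplicate; 100 μM pantothenate data from two experiments.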

[3] = Antiproliferative activity against human HFF cells assessed as cell proliferation at 100 uM incubated for 3 to 4 days in presence of 1 uM pantothenate by SYBR assay
[4] = Selectivity index, ratio of IC50 for human HFF cells to IC50 for Plasmodium falciparum in presence of 1 uM pantothenate; format: toxicity; conditions: HFF cells versus Plasmodium falciparum, read-out: Ratio IC50
Outline: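 HFF cells grown 3-4 days in RPMI 1640 with 10% bovine calf serum and antibiotics, with compound up to 200 μM; SYBR Safe-based read-out. Selectivity index = HFF IC50 divided by P. falciparum IC50 at 1 μM pantothenate. Where HFF inhibition stayed below 50%, 200 μM (or 100 μM) was used as the HFF value to set limits.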

Plasmodium falciparum [5] = assay: Antiplasmodial activity against ring stage Plasmodium falciparum 3D7 infected in human erythrocytes assessed as inhibition of parasite growth incubated for 96 hrs in presence of 100 uM pantothenate by SYBR Green I dye based fluorescence assay; format: functional, organism-based; conditions: 3D7, Erythrocyte
Outline: as §1

Plasmodium falciparum [6] = assay: Antiplasmodial activity against ring stage Plasmodium falciparum 3D7 infected in human erythrocytes assessed as inhibition of parasite growth incubated for 48 hrs by SYBR Green I dye based fluorescence assay; format: functional, organism-based; conditions: Erythrocyte
Outline: (§2)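 Triple-sorbitol-synchronized 3D7 ring-stage cultures at 0.5% parasitemia and 1% hematocrit were exposed to compound at ten concentrations at 37 °C in 96% N₂, 3% CO₂, 1% O₂. After 5, 10, 24 or 48 h, cells were washed three times and resuspended without compound. Total culture time 96 h, then SYBR Safe fluorescence. Three experiments in triplicate.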

[7] = Drug concentration in BALB/c mouse plasma at 100 mg/kg/day, ip measured after 1 day; format: ADME, organism-based; conditions: whole blood, in the assay text read “whole blood” for “plasma”
Outline: (§3)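 Dosing was 100 mg/kg ip in P. berghei-infected female BALB/c mice, repeated at 24 h. 10 μL tail whole blood was sampled by microsampling device at 3 h, at ~24 h (before the second dose) and at 48 h. Samples were extracted with 80% acetonitrile using diazepam as internal standard and quantified by LC-MS MRM against a spiked-blood standard curve of 5 ng/mL-20 μg/mL. LLQ was 16 or 17 nM. Mean of five mice.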

Plasmodium falciparum [8] = assay: Antiplasmodial activity against ring stage Plasmodium falciparum 3D7 infected in human erythrocytes assessed as inhibition of parasite growth incubated for 24 hrs by SYBR Green I dye based fluorescence assay; format: functional, organism-based; conditions: Erythrocyte
Outline: as §2

[9] = Metabolic stability in human liver microsomes assessed as intrinsic clearance at 1 uM in presence of absence of NADPH regenerating system measured per mg protein by LC-MS analysis; format: ADME, Microsome; conditions: read-out: CLH
Outline: (§4)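 Stability in mouse or human liver microsomes was measured with and without an NADPH-regenerating system, giving in vitro t1/2 and intrinsic clearance in μL/min/mg protein.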

[10] = Metabolic stability in human liver microsomes assessed as half life at 1 uM in presence or absence of NADPH regenerating system by LC-MS analysis; format: ADME, Microsome
Outline: as §4

Plasmodium falciparum [11] = assay: Antiplasmodial activity against ring stage Plasmodium falciparum 3D7 infected in human erythrocytes assessed as inhibition of parasite growth at 100 uM pretreated with compound followed by parasite infection by SYBR Green I dye based fluorescence assay; format: functional, organism-based; conditions: Erythrocyte
[12] = Apparent permeability of the compound across apical to basolateral side in human Caco-2 cells at 20 uM
[13] = Drug degradation in mouse liver microsomes in absence of NADPH after 60 mins; format: ADME, Microsome; conditions: read-out: Drug degradation
Outline: (§5)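 Degradation in mouse or human liver microsomes was followed over 60 min, with and without an NADPH-regenerating system.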

Plasmodium falciparum [14] = assay: Antiplasmodial activity against ring stage Plasmodium falciparum 3D7 infected in human erythrocytes assessed as inhibition of parasite growth incubated for 10 hrs by SYBR Green I dye based fluorescence assay; format: functional, organism-based; conditions: Erythrocyte
Outline: as §2

[15] = Metabolic stability in mouse liver microsomes assessed as half life at 1 uM in presence or absence of NADPH regenerating system by LC-MS analysis; format: ADME, Microsome
Outline: as §4

Plasmodium berghei = assay: Antiplasmodial activity against Plasmodium berghei ANKA infected in BALB/c mouse model of malaria assessed as reduction in parasitemia at 100 mg/kg/day, ip for 2 days by Giemsa staining based flow cytometry analysis; format: functional, organism-based; conditions: time 2.0 day
Outline: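 Female BALB/c mice, 8-12 weeks, infected ip with 1 × 10⁵ P. berghei ANKA-infected erythrocytes. Once parasitemia reached 0.4-1.5% (5 mice per group), 100 mg/kg was given ip in 150 mM NaCl containing 20.9% v/v DMSO; second dose at 24 h. Daily tail-bleed parasitemia was read by Giemsa-stained thin smear or by flow cytometry (JC-1, Hoechst 33342, anti-CD45/CD71/TER119).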

[16] = Metabolic stability in mouse liver microsomes assessed as intrinsic clearance at 1 uM in presence or absence of NADPH regenerating system measured per mg protein by LC-MS analysis; format: ADME, Microsome; conditions: read-out: CLH
Outline: as §4

[17] = Drug concentration in BALB/c mouse plasma at 100 mg/kg/day, ip measured after 2 days; format: ADME, organism-based; conditions: whole blood, in the assay text read “whole blood” for “plasma”
Outline: as §3

[18] = Drug concentration in BALB/c mouse plasma at 100 mg/kg/day, ip measured after 3 hrs; format: ADME, organism-based; conditions: whole blood, in the assay text read “whole blood” for “plasma”
Outline: as §3

[19] = Drug degradation in mouse liver microsomes in presence of NADPH after 60 mins; format: ADME, Microsome; conditions: 1 h
Outline: as §5

Plasmodium knowlesi = assay: Antiplasmodial activity against Plasmodium knowlesi infected in human erythrocytes assessed as inhibition of parasite growth incubated for 72 hrs in presence of 1 uM pantothenate by SYBR Green I dye based fluorescence assay; format: functional, organism-based; conditions: Erythrocyte
[20] = Drug degradation in mouse liver microsomes after 60 mins; format: ADME, Microsome; conditions: read-out: Drug degradation
Outline: as §5

[21] = Drug degradation in human liver microsomes after 60 mins; format: ADME, Microsome; conditions: read-out: Drug degradation
Outline: as §5

SMILES | proliferation at 200 µM [1] | IC50 (Plasmodium falciparum [2]) | proliferation at 100 µM [3] | selectivity ratio at 1 µM [4] | also measured
CCCCCc1nnc(CNC(=O)[C@H](O)C(C)(C)CO)[nH]1 | 71% | 40 µM | 84% | > 5 | –
CCCCCc1cc(CNC(=O)[C@H](O)C(C)(C)CO)on1 | 88% | 0.63 µM | 100% | > 310 | IC50 (Plasmodium falciparum [5]): > 12 µM
CCCCCc1cc(CNC(=O)[C@H](O)C(C)(C)CO)no1 | 71% | 0.16 µM | 104% | > 1200 | Activity (Plasmodium falciparum [6]): Active; concentration at 24 h [7]: < 17 nM; Activity (Plasmodium falciparum [8]): Active; microsomal CLint at 1 µM [9]: 11 µL/min/mg; half-life at 1 µM [10]: 2.53 h; IC50 (Plasmodium falciparum [5]): > 1 µM; Activity (Plasmodium falciparum [11]): inactive; Papp A→B at 20 µM [12]: 55 ×10⁻⁶ cm/s; metabolised at 1 h [13]: 20%; Activity (Plasmodium falciparum [14]): inactive; half-life at 1 µM [15]: 0.55 h; Activity (Plasmodium berghei): inactive; microsomal CLint at 1 µM [16]: 53 µL/min/mg; concentration at 48 h [17]: < 17 nM; concentration at 3 h [18]: 72 nM; Stabilty [19]: Unstable; IC50 (Plasmodium knowlesi): 0.0061 µM
CCCCCc1noc(CNC(=O)[C@H](O)C(C)(C)CO)n1 | 90% | 5.3 µM | 91% | > 37 | –
CCCCCn1cc(CNC(=O)[C@H](O)C(C)(C)CO)nn1 | 77% | 0.056 µM | 88% | > 3500 | Activity (Plasmodium falciparum [6]): Active; concentration at 24 h [7]: < 16 nM; Activity (Plasmodium falciparum [8]): Active; metabolised at 1 h [20]: < 15%; microsomal CLint at 1 µM [9]: < 7 µL/min/mg; half-life at 1 µM [10]: > 4.25 h; IC50 (Plasmodium falciparum [5]): > 0.25 µM; metabolised at 1 h [21]: < 15%; Activity (Plasmodium falciparum [11]): inactive; Papp A→B at 20 µM [12]: 13 ×10⁻⁶ cm/s; Activity (Plasmodium falciparum [14]): inactive; half-life at 1 µM [15]: > 4.25 h; Activity (Plasmodium berghei): inactive; microsomal CLint at 1 µM [16]: < 7 µL/min/mg; concentration at 48 h [17]: < 16 nM; concentration at 3 h [18]: 1100 nM; IC50 (Plasmodium knowlesi): 0.028 µM
CCCCCCc1cc(CNC(=O)[C@H](O)C(C)(C)CO)on1 | 87% | 2.2 µM | 97% | > 90 | –
CCCCCc1nnc(CNC(=O)[C@H](O)C(C)(C)CO)o1 | 91% | 71 µM | 108% | > 2.8 | –
CCCCCn1cnc(CNC(=O)[C@H](O)C(C)(C)CO)c1 | 103% | 14 µM | 91% | > 14 | –
CCCCCc1cc(CNC(=O)[C@H](O)C(C)(C)CO)n[nH]1 | 89% | 7.4 µM | 88% | > 27 | –
CCCCCn1ncc(CNC(=O)[C@H](O)C(C)(C)CO)n1 | 103% | 28 µM | 97% | > 7.1 | –
NNC(=O)N1C(=O)c2cc(S(=O)(=O)[O-])cc3c(N)c(S(=O)(=O)[O-])cc(c23)C1=O.[Li+].[Li+] [LUCIFER YELLOW] | – | – | – | – | Papp A→B at 20 µM [12]: < 1 ×10⁻⁶ cm/s
CCCCCCc1cc(CNC(=O)[C@H](O)C(C)(C)CO)no1 | 60% | 0.24 µM | 78% | > 830 | –
CCCCCn1cc(CNC(=O)[C@H](O)C(C)(C)CO)cn1 | 85% | 34 µM | 102% | > 5 | –
CC(C)(CO)[C@@H](O)C(=O)NCc1cc(CCc2ccccc2)on1 | 95% | 5.9 µM | 94% | > 33 | –
